Where only a bound is given, the exact number is not on record here.

As a reminder, the clearance is the volume of plasma or blood freed of the substance per unit of time. Read a low clearance as a low capacity for elimination.

Sequence of human α4β2 AChRs (P43681 29-627 limits assumed): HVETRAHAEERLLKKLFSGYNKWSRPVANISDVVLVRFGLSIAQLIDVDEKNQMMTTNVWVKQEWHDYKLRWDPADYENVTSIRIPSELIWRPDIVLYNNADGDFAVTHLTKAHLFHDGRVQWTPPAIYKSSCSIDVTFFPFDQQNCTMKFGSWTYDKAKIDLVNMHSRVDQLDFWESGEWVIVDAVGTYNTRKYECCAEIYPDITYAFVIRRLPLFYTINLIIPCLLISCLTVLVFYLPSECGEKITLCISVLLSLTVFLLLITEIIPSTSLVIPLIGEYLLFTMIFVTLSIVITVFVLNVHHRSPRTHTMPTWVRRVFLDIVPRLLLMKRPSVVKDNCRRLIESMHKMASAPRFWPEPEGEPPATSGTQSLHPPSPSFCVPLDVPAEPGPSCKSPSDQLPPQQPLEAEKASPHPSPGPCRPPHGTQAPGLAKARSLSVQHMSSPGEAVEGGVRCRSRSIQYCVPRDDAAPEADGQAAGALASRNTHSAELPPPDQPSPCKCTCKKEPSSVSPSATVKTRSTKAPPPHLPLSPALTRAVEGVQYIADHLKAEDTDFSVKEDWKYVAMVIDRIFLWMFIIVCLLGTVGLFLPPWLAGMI
Sequence of human α4β2 AChRs (P17787 26-502): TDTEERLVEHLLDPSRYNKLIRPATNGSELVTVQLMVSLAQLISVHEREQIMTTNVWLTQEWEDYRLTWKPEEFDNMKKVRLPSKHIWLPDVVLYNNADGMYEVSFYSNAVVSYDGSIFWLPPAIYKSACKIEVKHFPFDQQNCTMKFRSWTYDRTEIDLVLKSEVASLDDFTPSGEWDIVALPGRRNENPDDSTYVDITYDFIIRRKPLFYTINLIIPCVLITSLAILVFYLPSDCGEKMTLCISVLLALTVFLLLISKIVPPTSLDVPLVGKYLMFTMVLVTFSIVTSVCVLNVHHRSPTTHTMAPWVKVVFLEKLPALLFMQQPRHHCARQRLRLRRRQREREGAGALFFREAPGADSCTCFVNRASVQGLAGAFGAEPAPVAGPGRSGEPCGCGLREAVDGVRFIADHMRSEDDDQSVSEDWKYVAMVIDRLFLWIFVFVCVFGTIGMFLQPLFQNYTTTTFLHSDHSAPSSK

For one series, the target named is human α4β2α5 AChRs (Homo sapiens, UniProt P17787+P30532+P43681). In words: FLEXstation membrane potential assay, PAM of nicotine response at α4β2α5. It is filed as cell-based. The conditions noted are these: Maximum efficacy relative to NS9283.
Sequence of human α4β2α5 AChRs (P43681 29-627 limits assumed): as the sequence (P43681 29-627 limits assumed) above
Sequence of human α4β2α5 AChRs (P17787 26-502): as the sequence (P17787 26-502) above
Sequence of human α4β2α5 AChRs (P30532 23-468): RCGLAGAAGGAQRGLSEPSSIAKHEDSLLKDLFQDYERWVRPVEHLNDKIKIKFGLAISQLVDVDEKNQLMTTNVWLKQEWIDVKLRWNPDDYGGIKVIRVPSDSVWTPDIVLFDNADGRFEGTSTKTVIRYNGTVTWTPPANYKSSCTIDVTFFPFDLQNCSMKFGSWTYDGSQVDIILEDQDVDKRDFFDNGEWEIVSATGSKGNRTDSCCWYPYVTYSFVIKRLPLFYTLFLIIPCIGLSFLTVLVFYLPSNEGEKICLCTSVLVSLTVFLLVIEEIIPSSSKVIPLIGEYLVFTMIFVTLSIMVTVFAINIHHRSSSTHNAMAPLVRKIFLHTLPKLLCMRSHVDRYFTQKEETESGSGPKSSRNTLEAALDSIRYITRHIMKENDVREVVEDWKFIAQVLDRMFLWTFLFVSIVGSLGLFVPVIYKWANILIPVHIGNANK
Compound `N#Cc1cccc(-c2nc(-c3cccnc3)no2)c1` [Compound 1a, 3-(3-(pyridin-3-yl)-1,2,4-oxadiazol-5-yl)benzonitrile, reference compound] gave an Emax of 1.

Staying with this series, now noted: read-out: PAM(Y or N).
As for `N#Cc1cccc(-c2nc(-c3ccccc3)no2)c1` [Compound 1b], the activation at 1 µM is less than 50%.
`N#Cc1cccc(-c2nc(-c3ccccn3)no2)c1` [Compound 1c]: the activation at 1 µM was less than 50%.
Same read-out and setting: with `N#Cc1cccc(-c2nc(-c3ccncc3)no2)c1` [Compound 1d] the figure was less than 50%; with `C[n+]1cccc(-c2noc(-c3cccc(C#N)c3)n2)c1` [Compound 1e], less than 50%.
As to `c1ccc(-c2nc(-c3cccnc3)no2)cc1` [Compound 4a], the activation at 1 µM is less than 50%.
Still for that read-out and setting: to `Clc1ccccc1-c1nc(-c2cccnc2)no1` [Compound 4b] belongs less than 50%; to `Clc1ccc(-c2nc(-c3cccnc3)no2)cc1` [Compound 4c], less than 50%.
The same measure, in the same setting: with `Fc1cccc(-c2nc(-c3cccnc3)no2)c1` [Compound 4d] the figure was less than 50%; with `Fc1cccc(-c2nc(-c3cccnc3)no2)c1F` [Compound 4e], less than 50%; with `O=[N+]([O-])c1ccccc1-c1nc(-c2cccnc2)no1` [Compound 4g], less than 50%.
Still for that read-out and setting: with `FC(F)(F)c1cccc(-c2nc(-c3cccnc3)no2)c1` [Compound 4j] the figure was less than 50%; with `FC(F)(F)Oc1cccc(-c2nc(-c3cccnc3)no2)c1` [Compound 4k], less than 50%.
`COc1cccc(-c2nc(-c3cccnc3)no2)c1` [Compound 4l]: the activation at 1 µM is less than 50%.
Turning to `N#Cc1cccc(-n2ccc(-c3cccnc3)n2)c1` [Compound 5a], the activation at 1 µM is less than 50%.
With `N#Cc1cccc(-n2cc(-c3cccnc3)cn2)c1` [Compound 5b], the activation at 1 µM is less than 50%.
On to `N#Cc1cccc(-c2ccn(-c3cccnc3)n2)c1` [Compound 5c], for which the activation at 1 µM is less than 50%.
Same read-out and setting: to `N#Cc1cccc(-c2cn(-c3cccnc3)cn2)c1` [Compound 5d] belongs less than 50%.
As for `N#Cc1cccc(-n2cnc(-c3cccnc3)c2)c1` [Compound 5e], the activation at 1 µM was less than 50%.
Still for that read-out and setting: to `N#Cc1cccc(-c2ncn(-c3cccnc3)n2)c1` [Compound 5f] belongs less than 50%; to `N#Cc1cccc(-n2cc(-c3cccnc3)nn2)c1` [Compound 5j], less than 50%.
On to `C[n+]1cccc(-c2nnn(-c3cccc(C#N)c3)n2)c1` [Compound 11a], for which the activation at 1 µM was less than 50%.
The same measure, in the same setting: with `N#Cc1cccc(-n2nnc(-c3ccccc3)n2)c1` [Compound 11b] the figure was less than 50%.
As to `N#Cc1cccc(-n2nnc(-c3ccncc3)n2)c1` [Compound 11c], the activation at 1 µM is less than 50%.
On the same count and under the same terms, to `N#Cc1cccc(-n2nnc(-c3ccccn3)n2)c1` [Compound 11d] belongs less than 50%; to `N#Cc1cccc(-n2nnc(-c3ccc(Cl)nc3)n2)c1` [Compound 11e], less than 50%; to `N#Cc1cccc(-n2nnc(-c3cccnc3Cl)n2)c1` [Compound 11f], less than 50%.
For `N#Cc1cccc(-n2nnc(-c3cncc(Cl)c3)n2)c1` [Compound 11g], the activation at 1 µM was less than 50%.
Same read-out and setting: to `N#Cc1cccc(-n2nnc(-c3cnccc3Cl)n2)c1` [Compound 11h] belongs less than 50%; to `Fc1ccc(-n2nnc(-c3cccnc3)n2)c(F)c1` [Compound 12a], less than 50%.
For `COc1ccc(OC)c(-n2nnc(-c3cccnc3)n2)c1` [Compound 12b], the activation at 1 µM was less than 50%.
As to `Clc1cc(Cl)cc(-n2nnc(-c3cccnc3)n2)c1` [Compound 12c], the activation at 1 µM was less than 50%.
As for `COc1cc(OC)cc(-n2nnc(-c3cccnc3)n2)c1` [Compound 12d], the activation at 1 µM is less than 50%.
For the compound `NC(=O)c1cccc(-n2nnc(-c3cccnc3)n2)c1` [Compound 12e], the activation at 1 µM is less than 50%.
On the same count and under the same terms, to `Cc1ccc(-n2nnc(-c3cccnc3)n2)cc1C#N` [Compound 12g] belongs less than 50%; to `Clc1ccccc1-n1nnc(-c2cccnc2)n1` [Compound 12i], less than 50%; to `Brc1cccc(-n2nnc(-c3cccnc3)n2)c1` [Compound 12j], less than 50%.

The next series has as its target human α4β2 AChRs (Homo sapiens, UniProt P17787+P43681). In words: FLEXstation membrane potential assay at α4β2. The series is classed as cell-based. Particulars: compared with α4β2α5. The essentials: (§1)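 HEK tsA201 cells stably expressing the human receptor, kept in high-glucose DMEM with 10% FBS at 37 °C. Seeded on poly-D-lysine wells (150,000/well α4β2, α3β2; 200,000/well α3β2α5), then held at 29 °C for 20 h to raise expression. Membrane-potential dye fluorometry. Test compound serial dilutions added 15 min before nicotine. Response enhancement over nicotine alone, 3–4 wells per point, Hill fit; efficacy relative to reference PAM.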
Regarding `N#Cc1cccc(-n2nnc(-c3cccnc3)n2)c1` [Compound 5k, 3-(5-(pyridin-3-yl)-2H-tetrazol-2-yl)benzonitrile], the “PAM potency on α4β2 (in words)” value is on record as “equally potent”.

The same series, now with this note: without orthosteric agonist.
For the compound `N#Cc1cccc(-c2nc(-c3cccnc3)no2)c1` [Compound 1a, 3-(3-(pyridin-3-yl)-1,2,4-oxadiazol-5-yl)benzonitrile, reference compound], the “agonist activity at α4β2” value is given as “no agonist activity”.

The next series deals with human α3β4 AChRs (Homo sapiens, UniProt P30926+P32297). In words: Counter-screen against α3β4 nAChR.
Sequence of human α3β4 AChRs (P32297 32-505): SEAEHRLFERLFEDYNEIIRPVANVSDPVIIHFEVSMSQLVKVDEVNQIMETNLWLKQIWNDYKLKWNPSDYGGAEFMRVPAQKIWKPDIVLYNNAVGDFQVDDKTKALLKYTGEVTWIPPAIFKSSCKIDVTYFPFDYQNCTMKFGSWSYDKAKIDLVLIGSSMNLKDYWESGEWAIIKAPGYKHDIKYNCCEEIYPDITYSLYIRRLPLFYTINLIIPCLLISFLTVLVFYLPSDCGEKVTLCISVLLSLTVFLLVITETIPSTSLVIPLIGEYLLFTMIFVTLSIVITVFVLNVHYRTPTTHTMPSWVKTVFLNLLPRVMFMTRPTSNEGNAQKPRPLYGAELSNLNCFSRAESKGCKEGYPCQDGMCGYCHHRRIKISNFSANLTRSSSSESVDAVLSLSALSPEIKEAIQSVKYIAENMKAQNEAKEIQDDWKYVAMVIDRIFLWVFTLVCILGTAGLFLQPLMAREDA
Sequence of human α3β4 AChRs (P30926 22-498): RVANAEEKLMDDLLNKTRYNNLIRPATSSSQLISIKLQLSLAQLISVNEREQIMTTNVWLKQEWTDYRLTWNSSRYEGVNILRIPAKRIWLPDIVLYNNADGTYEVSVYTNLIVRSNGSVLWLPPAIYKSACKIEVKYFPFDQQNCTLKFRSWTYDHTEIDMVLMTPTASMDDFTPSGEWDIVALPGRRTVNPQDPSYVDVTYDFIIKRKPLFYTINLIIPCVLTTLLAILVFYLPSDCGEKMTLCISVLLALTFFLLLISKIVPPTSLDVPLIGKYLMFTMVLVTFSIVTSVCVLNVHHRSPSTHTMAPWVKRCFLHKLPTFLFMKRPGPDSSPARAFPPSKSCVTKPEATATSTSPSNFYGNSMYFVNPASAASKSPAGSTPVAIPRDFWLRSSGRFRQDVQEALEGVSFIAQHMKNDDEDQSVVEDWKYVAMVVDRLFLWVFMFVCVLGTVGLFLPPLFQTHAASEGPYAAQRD
Conditions: not given
It is filed as cell-based. Put shortly:
(§2)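 Membrane-potential fluorometry on HEK tsA201 cells stably expressing human receptor, cultured in high-glucose DMEM with 10% FBS, 37 °C, 5% CO2. Poly-D-lysine-coated wells seeded at 150,000 (α3β4) or 200,000 (α3β4α5) cells. Serial dilutions of test compound applied 15 min before nicotine, injected during recording. Points averaged from 3–4 wells; Hill equation fitted to enhancement relative to nicotine-evoked signal.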
(In general: Counterscreens check selectivity or assay interference.)
In the case of `N#Cc1cccc(-c2nc(-c3cccnc3)no2)c1` [Compound 1a, 3-(3-(pyridin-3-yl)-1,2,4-oxadiazol-5-yl)benzonitrile, reference compound], the “activity against α3β4” value was “no activity”.
Regarding `N#Cc1cccc(-n2nnc(-c3cccnc3)n2)c1` [Compound 5k, 3-(5-(pyridin-3-yl)-2H-tetrazol-2-yl)benzonitrile], the “activity against α3β4” value is listed as “no activity”.

The target in another series is human α3β4α5 AChRs (Homo sapiens, UniProt P30532+P30926+P32297). In words: Counter-screen against α3β4α5 nAChR. The series is classed as cell-based.
Sequence of human α3β4α5 AChRs (P32297 32-505): as the sequence (P32297 32-505) above
Sequence of human α3β4α5 AChRs (P30926 22-498): as the sequence (P30926 22-498) above
Sequence of human α3β4α5 AChRs (P30532 23-468): as the sequence (P30532 23-468) above
Conditions: not given
The essentials:
as §2
In the case of `N#Cc1cccc(-c2nc(-c3cccnc3)no2)c1` [Compound 1a, 3-(3-(pyridin-3-yl)-1,2,4-oxadiazol-5-yl)benzonitrile, reference compound], the “activity against α3β4α5” value is “no activity”.
In the case of `N#Cc1cccc(-n2nnc(-c3cccnc3)n2)c1` [Compound 5k, 3-(5-(pyridin-3-yl)-2H-tetrazol-2-yl)benzonitrile], the “activity against α3β4α5” value is listed as “no activity”.

The next series deals with human α3β2 AChRs (Homo sapiens, UniProt P17787+P32297). In words: Counter-screen against α3β2 nAChR. The series is classed as cell-based.
Sequence of human α3β2 AChRs (P32297 32-505): as the sequence (P32297 32-505) above
Sequence of human α3β2 AChRs (P17787 26-502): as the sequence (P17787 26-502) above
Conditions: not given
Put shortly:
as §1
For `N#Cc1cccc(-c2nc(-c3cccnc3)no2)c1` [Compound 1a, 3-(3-(pyridin-3-yl)-1,2,4-oxadiazol-5-yl)benzonitrile, reference compound], the “activity against α3β2” value was “no activity”.
Same read-out and setting: with `N#Cc1cccc(-n2nnc(-c3cccnc3)n2)c1` [Compound 5k, 3-(5-(pyridin-3-yl)-2H-tetrazol-2-yl)benzonitrile] the entry was “no activity”.

For the next series, the target named is human α3β2α5 AChRs (Homo sapiens, UniProt P17787+P30532+P32297). In words: Counter-screen against α3β2α5 nAChR. It is filed as cell-based.
Sequence of human α3β2α5 AChRs (P32297 32-505): as the sequence (P32297 32-505) above
Sequence of human α3β2α5 AChRs (P17787 26-502): as the sequence (P17787 26-502) above
Sequence of human α3β2α5 AChRs (P30532 23-468): as the sequence (P30532 23-468) above
Conditions: not given
Put shortly:
as §1
With `N#Cc1cccc(-c2nc(-c3cccnc3)no2)c1` [Compound 1a, 3-(3-(pyridin-3-yl)-1,2,4-oxadiazol-5-yl)benzonitrile, reference compound], the “activity against α3β2α5” value is reported as “no activity”.
Still for that read-out and setting: with `N#Cc1cccc(-n2nnc(-c3cccnc3)n2)c1` [Compound 5k, 3-(5-(pyridin-3-yl)-2H-tetrazol-2-yl)benzonitrile] the entry was “no activity”.

System in a further series: not listed separately
In words: Pharmacokinetics in mice. It is filed as in vivo. Particulars: mice.
With `N#Cc1cccc(-n2nnc(-c3cccnc3)n2)c1` [Compound 5k, 3-(5-(pyridin-3-yl)-2H-tetrazol-2-yl)benzonitrile], the “clearance (in words)” value is reported as “moderate clearance” and the “oral exposure (in words)” value is “very good oral exposure”.

The same series, now with this note: mouse, in vivo, intravenous, 1 mg/kg.
The compound `N#Cc1cccc(-n2nnc(-c3cccnc3)n2)c1` [Compound 5k, 3-(5-(pyridin-3-yl)-2H-tetrazol-2-yl)benzonitrile] had a clearance of 46 mL/min/kg.

The values above are taken from publication PMC3929235 (Bioorganic & medicinal chemistry letters, 2013).
